# Active and inactive are the calls of the source. The rule behind the calls is not given here.
# Key:
# [1] = Induction of micronucleation in potoroo PtK2 cells at 5 uM after 7 hrs by flow cytometry; type: functional, Potorous tridactylus
# [2] = Induction of mitotic cell cycle arrest in potoroo PtK2 cells assessed as accumulation of cells at G1/G0 phase at 5 uM treated for 7 hrs, washed followed by 16 hrs incubation by flow cytometry (Rvb= 59%); type: functional, Potorous tridactylus
# PtK2 [3] = test: Induction of microtubule bundle formation in potoroo PtK2 cells at 5 uM after 7 hrs by flow cytometry; type: cell-based; settings: Potorous tridactylus
# Tubulin (Homo sapiens) [4] = molecular target: T1, Tubulin (Homo sapiens) (UniProt P68371+Q9H4B7+P0DPH7+P68366+Q13509+Q71U36+P04350+Q3ZCM7+P07437+P68363+Q9BQE3+Q6PEY2+Q13885+Q9BVA1+Q9BUF5); test: Induction of covalent modification of tubulin at Thr220 and Asn228 in human A549 cells by HPLC analysis; type: cell-based
# Procedure, shortened: (§1)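 A549 monolayers exposed 24 h to 1 µM ligand or 0.1% DMSO. Tubulin purified from homogenate supernatant by one-step DEAE ion exchange (0.4 M KCl load, 0.8 M KCl elution) to 90% purity. Tryptic or chymotryptic digests analysed by HPLC-MRM with Q3 at m/z 249.0. Adduct fraction estimated from the areas of modified and unmodified peptide peaks.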
# [5] = Induction of mitotic cell cycle arrest in potoroo PtK2 cells assessed as accumulation at S phase at 2 uM treated for 7 hrs, washed followed by 48 hrs incubation by flow cytometry (Rvb= 10.7%); type: functional, Potorous tridactylus
# Tubulin (Homo sapiens) [6] = molecular target: T1, Tubulin (Homo sapiens); test: Binding affinity to tubulin in human A549 cells
# [7] = Induction of mitotic cell cycle arrest in potoroo PtK2 cells assessed as accumulation at S phase at 100 nM after 24 hrs by flow cytometry (Rvb= 12%); type: functional, Potorous tridactylus
# A549 [8] = test: Induction of mitotic cell cycle arrest in human A549 cells assessed as accumulation of cells at SubG1 phase at 100 nM after 24 hrs by flow cytometry (Rvb= 25%); type: functional
# [9] = Induction of mitotic cell cycle arrest in potoroo PtK2 cells assessed as accumulation of cells at SubG1 phase at 2 uM treated for 7 hrs, washed followed by 48 hrs incubation by flow cytometry (Rvb= 1.1%); type: functional, Potorous tridactylus
# [10] = Induction of mitotic cell cycle arrest in potoroo PtK2 cells assessed as accumulation of cells at G1/G0 phase at 2 uM treated for 7 hrs, washed followed by 48 hrs incubation by flow cytometry (Rvb= 65.8%); type: functional, Potorous tridactylus
# PtK2 [11] = test: Induction of micronucleation in potoroo PtK2 cells at 10 uM after 7 hrs by flow cytometry; settings: Potorous tridactylus
# [12] = Induction of mitotic cell cycle arrest in human A2780AD cells assessed as accumulation of cells at G1/G0 phase at 100 nM after 24 hrs by flow cytometry (Rvb= 59.2%); type: functional, A2780 ADR
# PtK2 [13] = test: Induction of microtubule bundle formation in potoroo PtK2 cells at 2 uM after 7 hrs by flow cytometry; type: cell-based; settings: Potorous tridactylus
# [14] = Displacement of [3H]discodermolide from microtubule assessed as bound radioligand level at 20 uM treated after radioligand addition by competitive binding assay
# [15] = Induction of micronucleation in potoroo PtK2 cells at 10 uM after 7 hrs by flow cytometry; type: functional, Potorous tridactylus
# PtK2 [16] = test: Induction of micronucleation in potoroo PtK2 cells at 5 uM treated for 7 hrs followed by compound washout measured after 16 hrs by flow cytometry; settings: Potorous tridactylus
# [17] = Induction of micronucleation in potoroo PtK2 cells at 2 uM after 7 hrs by flow cytometry; type: functional, Potorous tridactylus
# A549 [18] = test: Cytotoxicity against human A549 cells; type: functional, cell-based
# [19] = Binding affinity to microtubule
# A549 [20] = test: Induction of mitotic cell cycle arrest in human A549 cells assessed as accumulation of cells at G1/G0 phase at 100 nM after 24 hrs by flow cytometry (Rvb= 39.2%); type: functional
# [21] = Induction of mitotic cell cycle arrest in potoroo PtK2 cells assessed as accumulation of cells at G1/G0 phase at 2 uM after 7 hrs by flow cytometry (Rvb= 60%); type: functional, Potorous tridactylus
# [22] = Cytotoxicity against human 1A9PTX10 cells; type: functional, cell-based; settings: 1A9/ptx-10
# [23] = Displacement of [3H]epothilone B from microtubule assessed as bound radioligand level at 20 uM treated before radioligand addition by competitive binding assay
# [24] = Binding affinity to beta-tubulin 219-243 amino acid sequence by mass spectroscopy
# Procedure, shortened: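 Polymerized native microtubules (20 µM tubulin, 25 µM ligand, 30 min, 37 °C in GAB with 1 mM GTP) pelleted and washed, then digested with trypsin (2 h, 37 °C) or chymotrypsin (1 h, 25 °C). Peptides analysed by nano-HPLC triple-quadrupole MS with precursor ion scanning for the m/z 249.0 cyclostreptin fragment. Adduct stoichiometry taken from the 219–243 peptide signal.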
# A2780 [25] = test: Induction of mitotic cell cycle arrest in human A2780 cells assessed as accumulation of cells at SubG1 phase at 100 nM after 24 hrs by flow cytometry (Rvb= 2.5%); type: functional
# [26] = Displacement of [3H]discodermolide from microtubule assessed as bound radioligand level at 20 uM treated before radioligand addition by competitive binding assay
# [27] = Displacement of [3H]paclitaxel from microtubule assessed as bound radioligand level at 20 uM treated before radioligand addition by competitive binding assay
# PtK2 [28] = test: Displacement of Flutax-2 from microtubule in potoroo PtK2 cells at 100 uM; settings: Potorous tridactylus
# [29] = Induction of micronucleation in potoroo PtK2 cells at 2 uM treated for 7 hrs followed by compound washout measured after 16 hrs by flow cytometry; type: functional, Potorous tridactylus
# A2780 [30] = test: Induction of mitotic cell cycle arrest in human A2780 cells assessed as accumulation of cells at G1/G0 phase at 100 nM after 24 hrs by flow cytometry (Rvb= 60%); type: functional
# A2780 [31] = test: Induction of mitotic cell cycle arrest in human A2780 cells assessed as accumulation of cells at S phase at 100 nM after 24 hrs by flow cytometry (Rvb= 17.5%); type: functional
# [32] = Induction of mitotic cell cycle arrest in potoroo PtK2 cells assessed as accumulation of cells at SubG1 phase at 5 uM treated for 7 hrs, washed followed by 16 hrs incubation by flow cytometry (Rvb= 2%); type: functional, Potorous tridactylus
# [33] = Induction of mitotic cell cycle arrest in human A2780AD cells assessed as accumulation of cells at S phase at 100 nM after 24 hrs by flow cytometry (Rvb= 16.2%); type: functional, A2780 ADR
# A549 [34] = test: Binding affinity to beta-tubulin in human A549 cells at 1 uM after 24 hrs by HPLC analysis; type: cell-based; procedure, shortened: as §1
# A2780 [35] = test: Cytotoxicity against human A2780 cells; type: functional, cell-based
smiles,measurement,setting,value
CC1=C[C@H]2[C@@H](O)[C@H](C)[C@@H](O)[C@@H]2[C@H]2[C@@H]3C4=C5O[C@](C)(CC[C@@H](OC4=O)[C@H]5C)[C@@H]3C[C@@H]12 [CYCLOSTREPTIN],Activity,[1],4%
same,Activity,[2],18.5%
same,Activity,PtK2 [3],4%
same,Activity,Tubulin (Homo sapiens) [4],Active
same,Activity,[5],10%
same,Activity,Tubulin (Homo sapiens) [6],Active
same,Activity,[7],14.8%
same,Activity,A549 [8],15%
same,Activity,[9],7.1%
same,Activity,[10],8.7%
same,Activity,PtK2 [11],4%
same,Activity,[12],6.6%
same,Activity,PtK2 [13],4%
same,Activity,[14],96%
same,Activity,[15],4%
same,Activity,PtK2 [16],70%
same,Activity,[17],4%
same,IC50,A549 [18],45.5 nM
same,Kd,[19],49 nM
same,Activity,A549 [20],4%
same,Activity,[21],48%
same,IC50,[22],240 nM
same,Activity,[23],12%
same,Activity,[24],Active
same,Activity,A2780 [25],16.3%
same,Activity,[26],19%
same,Activity,[27],25%
same,Activity,PtK2 [28],Active
same,Activity,[29],70%
same,Activity,A2780 [30],12.1%
same,Activity,A2780 [31],10.6%
same,Activity,[32],3.4%
same,Activity,[33],6%
same,Activity,A549 [34],Active
same,IC50,A2780 [35],43.5 nM
